The target of data set [1] is Cyclin-dependent kinase 2 (Homo sapiens, UniProt P24941). As to the kind of experiment: Inhibition of CDK2/cyclin A by IMAP florescence polarization assay.
The target in data set [2] is Cyclin-dependent kinase 9 (Homo sapiens, UniProt P50750). As to the kind of experiment: Inhibition of CDK9 in human HCT116 cells assessed as phosphor-ser2 level of RNA polymerase 2 after 16 hrs by high content cellular assay. The class given is cell-based, HCT-116.
Data set [3] can be described thus: AUC in CD1 mouse at 10 mg/kg, po. The class given is ADME, organism-based. Further details: dose 10 mg/kg, route oral. Conditions: plasma. Summed up:
(§1)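 Female CD-1 mice, 6–8 weeks old, 3 mice per timepoint. Single oral gavage dose of 10, 30 or 45 mg/kg at 10 mL/kg in 2.1 mM tartaric acid, pH 4.0. Terminal cardiac-puncture blood taken at 0.25–8 h into K2-EDTA and spun to plasma. Plasma read by LC–MS/MS (LLOD 1 ng/mL). Concentrations were averaged per timepoint before PK estimation.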

Data set [4] has as its target Cyclin-dependent kinase 1/cyclin B1 (Homo sapiens, UniProt P06493). As to the kind of experiment: Inhibition of CDK1/cyclin B by IMAP florescence polarization assay. The class given is protein-complex assay. In outline:
(§2)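 IMAP fluorescence polarization kinase assay measuring phosphorylation of a fluorescein-labeled substrate. Run in IMAP tween reaction buffer with 1 mM DTT and sodium vanadate.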

The nature of data set [5]: Metabolic stability in human liver microsomes at 1 uM after 60 mins. It counts as ADME, Microsome. Conditions: read-out: Stability. Summed up: (§3)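 Liver microsomes at 0.5 mg/mL protein in 100 mM sodium phosphate, pH 7.4, with 3.3 mM MgCl2, pre-equilibrated 10 min at 37 °C. Reaction started with 1 mM NADPH. Aliquots taken at 0, 30 and 60 min and quenched in acetonitrile with internal standard, then centrifuged and analysed by LC–MS/MS. Lidocaine and dextromethorphan served as positive controls.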

Data set [6] is described as follows: Metabolic stability in human liver microsomes at 1 uM after 30 mins. It counts as ADME, Microsome. Conditions: read-out: Stability. Summed up:
as §3
(Liver microsomes are vesicles of endoplasmic reticulum, rich in cytochrome P450 enzymes.)

Data set [7] in a line: Half life in CD1 mouse at 30 mg/kg, po. It counts as ADME, organism-based. Details: dose 30 mg/kg, route oral. The conditions noted are these: in vivo. Summed up: as §1
A short description of data set [8]: Half life in CD1 mouse at 10 mg/kg, po. The conditions noted are these: in vivo. It counts as ADME, organism-based. Details: dose 10 mg/kg, route oral. In outline: as §1
Data set [9] is described as follows: AUC in CD1 mouse at 45 mg/kg, po. Further details: dose 45 mg/kg, route oral. Conditions: plasma. The class given is ADME, organism-based. Summed up:
as §1

For the next data set, the target named is CDK9/cyclin T1 (Homo sapiens, UniProt P50750). Kind of data set: Inhibition of CDK9/cyclinT by IMAP florescence polarization assay. Summed up:
as §2

The nature of data set [10]: Cmax in CD1 mouse at 45 mg/kg, po. Further details: dose 45 mg/kg, route oral. Conditions: in vivo. The class given is ADME, organism-based. Summed up: as §1
Data set [11] can be described thus: Metabolic stability in mouse liver microsomes at 1 uM after 60 mins. The class given is ADME, Microsome. The conditions noted are these: read-out: Stability. In outline:
as §3

A short description of data set [12]: Efflux ratio of permeability from basolateral to apical side to apical to basolateral side in MDCK2 cells at 2 uM after 3 hrs. The class given is ADME, cell-based, Canis lupus familiaris, MDCK-II. Conditions: dog, MDCK. In outline: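 MDCK II cells grown in DMEM with 10% FBS and antibiotics, seeded 50,000 cells/well on transwells and cultured 5 days; monolayers PBS-washed. Compound at 2 μM in DMEM added to apical or basolateral side; both compartments sampled after 3 h at 37 °C in humidified CO₂. Quantified by LC–MS/MS with verapamil internal standard; Papp calculated per direction.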

The nature of data set [13]: Clearance in CD1 mouse at 5 mg/kg, iv. It counts as ADME, organism-based. Further details: dose 5 mg/kg, route intravenous. Conditions: in vivo. In outline: (§4)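 Single IV tail-vein dose of 5 mg/kg at 5 mL/kg in 2.1 mM tartaric acid, pH 4.0, to female CD-1 mice aged 6–8 weeks, 3 per timepoint. Blood taken by cardiac puncture after euthanasia at 0.083–8 h into K2-EDTA, and plasma analysed by LC–MS/MS (LLOD 1 ng/mL). PK parameters were estimated from mean concentrations per timepoint.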

The nature of data set [14]: Volume of distribution at steady state in CD1 mouse at 5 mg/kg, iv. The conditions noted are these: in vivo, read-out: Vdss. The class given is ADME, organism-based. Further details: dose 5 mg/kg, route intravenous. In outline:
as §4

Data set [15] can be described thus: Bioavailability in CD1 mouse at 30 mg/kg, po. The class given is ADME, organism-based. Conditions: in vivo. Summed up: as §1
Data set [16] can be described thus: AUC in CD1 mouse at 30 mg/kg, po. The class given is ADME, organism-based. Further details: dose 30 mg/kg, route oral. The conditions noted are these: plasma. In outline:
as §1

The nature of data set [17]: Metabolic stability in mouse liver microsomes at 1 uM after 30 mins. It counts as ADME, Microsome. The conditions noted are these: read-out: Stability. Summed up: as §3
The nature of data set [18]: Cmax in CD1 mouse at 10 mg/kg, po. The class given is ADME, organism-based. Further details: dose 10 mg/kg, route oral. The conditions noted are these: in vivo. In outline: as §1
A short description of data set [19]: Bioavailability in CD1 mouse at 45 mg/kg, po. It counts as ADME, organism-based. The conditions noted are these: in vivo. Summed up: as §1
Data set [20] in a line: Cmax in CD1 mouse at 30 mg/kg, po. The class given is ADME, organism-based. Further details: dose 30 mg/kg, route oral. Conditions: in vivo. In outline:
as §1

A short description of data set [21]: Bioavailability in CD1 mouse at 10 mg/kg, po. It counts as ADME, organism-based. Conditions: in vivo. Summed up: as §1
Data set [22] can be described thus: Half life in CD1 mouse at 45 mg/kg, po. Details: dose 45 mg/kg, route oral. Conditions: in vivo. The class given is ADME, organism-based. Summed up: as §1
Data set [23] can be described thus: Cmax in CD1 mouse at 5 mg/kg, iv. It counts as ADME, organism-based. Details: dose 5 mg/kg, route intravenous. Conditions: in vivo. In outline: as §4
Data set [24] addresses Cyclin-dependent kinase 7/ cyclin H (Homo sapiens, UniProt P50613). Kind of data set: Inhibition of CDK7/cyclinH by Upstate enzymatic assay.
Data set [25] is described as follows: Inhibition of CDK6/cyclin D by IMAP florescence polarization assay. In outline:
as §2

Data set [26] can be described thus: AUC in CD1 mouse at 5 mg/kg, iv. Details: dose 5 mg/kg, route intravenous. It counts as ADME, organism-based. The conditions noted are these: plasma. Summed up:
as §4

A short description of data set [27]: Half life in CD1 mouse at 5 mg/kg, iv. Details: dose 5 mg/kg, route intravenous. It counts as ADME, organism-based. Conditions: in vivo. Summed up: as §4

pIC50: −log10 of the molar value. Some results are limits rather than exact numbers.

Cyclin-dependent kinase 9, sequence (P50750 whole entry): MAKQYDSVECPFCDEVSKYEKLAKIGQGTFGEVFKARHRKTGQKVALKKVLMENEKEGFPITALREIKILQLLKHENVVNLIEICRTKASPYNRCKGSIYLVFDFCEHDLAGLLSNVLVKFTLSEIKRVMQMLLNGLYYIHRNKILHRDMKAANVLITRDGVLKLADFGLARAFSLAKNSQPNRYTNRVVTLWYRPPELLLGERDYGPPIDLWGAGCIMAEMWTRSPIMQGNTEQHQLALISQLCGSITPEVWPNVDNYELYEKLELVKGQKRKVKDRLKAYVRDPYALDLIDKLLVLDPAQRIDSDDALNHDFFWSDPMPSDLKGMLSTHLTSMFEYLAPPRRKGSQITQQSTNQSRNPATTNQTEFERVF
Cyclin-dependent kinase 7/ cyclin H, sequence (P51946 whole entry): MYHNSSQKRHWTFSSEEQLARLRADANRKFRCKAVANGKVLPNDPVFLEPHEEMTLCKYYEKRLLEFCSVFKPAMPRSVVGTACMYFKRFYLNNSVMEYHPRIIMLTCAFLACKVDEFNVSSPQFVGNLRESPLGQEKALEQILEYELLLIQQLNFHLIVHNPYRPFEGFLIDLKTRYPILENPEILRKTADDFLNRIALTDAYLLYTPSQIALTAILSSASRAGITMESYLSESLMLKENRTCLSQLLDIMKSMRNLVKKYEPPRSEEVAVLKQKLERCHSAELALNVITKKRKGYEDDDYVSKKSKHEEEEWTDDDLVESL
Cyclin-dependent kinase 7/ cyclin H, sequence (P50613 whole entry): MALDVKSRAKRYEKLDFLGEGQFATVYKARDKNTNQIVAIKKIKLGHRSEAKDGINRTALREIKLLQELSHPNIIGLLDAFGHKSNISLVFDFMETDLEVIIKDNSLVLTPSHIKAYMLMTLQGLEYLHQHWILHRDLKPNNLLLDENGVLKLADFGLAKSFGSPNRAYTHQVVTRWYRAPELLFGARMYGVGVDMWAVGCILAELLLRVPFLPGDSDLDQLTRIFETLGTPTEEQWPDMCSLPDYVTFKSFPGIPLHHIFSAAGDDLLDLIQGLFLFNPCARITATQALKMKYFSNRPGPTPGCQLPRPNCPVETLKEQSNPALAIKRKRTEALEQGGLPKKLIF
Cyclin-dependent kinase 1/cyclin B1, sequence (P06493 whole entry): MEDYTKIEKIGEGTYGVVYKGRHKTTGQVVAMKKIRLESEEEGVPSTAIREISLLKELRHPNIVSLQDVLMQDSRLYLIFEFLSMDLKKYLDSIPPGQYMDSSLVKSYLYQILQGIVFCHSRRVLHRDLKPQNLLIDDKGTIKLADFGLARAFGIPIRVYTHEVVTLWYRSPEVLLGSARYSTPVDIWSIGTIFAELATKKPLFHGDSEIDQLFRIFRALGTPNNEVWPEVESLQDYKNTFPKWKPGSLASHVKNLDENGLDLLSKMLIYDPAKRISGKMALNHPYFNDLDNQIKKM
Cyclin-dependent kinase 1/cyclin B1, sequence (P14635 whole entry, further chain): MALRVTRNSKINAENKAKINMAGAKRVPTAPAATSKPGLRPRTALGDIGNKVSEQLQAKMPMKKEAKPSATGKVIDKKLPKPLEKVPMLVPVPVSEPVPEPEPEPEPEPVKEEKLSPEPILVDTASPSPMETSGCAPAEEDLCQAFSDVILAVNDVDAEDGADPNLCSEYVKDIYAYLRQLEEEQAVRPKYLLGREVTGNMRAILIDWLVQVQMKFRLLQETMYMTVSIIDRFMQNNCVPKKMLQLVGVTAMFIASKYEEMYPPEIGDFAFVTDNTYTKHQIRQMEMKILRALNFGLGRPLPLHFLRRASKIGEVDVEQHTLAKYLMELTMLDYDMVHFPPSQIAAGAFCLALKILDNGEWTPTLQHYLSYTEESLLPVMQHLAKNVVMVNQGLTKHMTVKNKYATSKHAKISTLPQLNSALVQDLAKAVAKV
CDK9/cyclin T1, sequence (O60563 whole entry): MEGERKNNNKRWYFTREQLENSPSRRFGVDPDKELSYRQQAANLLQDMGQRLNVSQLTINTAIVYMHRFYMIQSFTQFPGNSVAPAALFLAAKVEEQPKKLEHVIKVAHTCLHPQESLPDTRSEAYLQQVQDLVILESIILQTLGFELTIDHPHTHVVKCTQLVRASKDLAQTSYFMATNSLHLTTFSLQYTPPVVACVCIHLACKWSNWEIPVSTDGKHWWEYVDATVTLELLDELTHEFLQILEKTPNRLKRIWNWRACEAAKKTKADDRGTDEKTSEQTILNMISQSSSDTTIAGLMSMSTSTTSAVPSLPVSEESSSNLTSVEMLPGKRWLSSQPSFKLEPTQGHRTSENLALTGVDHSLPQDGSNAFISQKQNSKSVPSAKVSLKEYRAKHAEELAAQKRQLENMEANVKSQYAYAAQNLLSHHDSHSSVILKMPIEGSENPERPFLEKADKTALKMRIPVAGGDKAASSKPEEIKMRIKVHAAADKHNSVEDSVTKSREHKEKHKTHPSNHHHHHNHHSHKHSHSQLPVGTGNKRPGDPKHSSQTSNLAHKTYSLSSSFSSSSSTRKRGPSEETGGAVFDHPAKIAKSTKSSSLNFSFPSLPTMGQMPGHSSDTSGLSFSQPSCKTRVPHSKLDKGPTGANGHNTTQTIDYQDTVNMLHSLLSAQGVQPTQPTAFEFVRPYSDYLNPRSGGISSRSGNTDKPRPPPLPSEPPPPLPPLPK
CDK9/cyclin T1, sequence (P50750 whole entry): as the sequence (P50750 whole entry) above

In the case of `CC(C)(C)c1cnc(CSc2cnc(NC3CCNCC3)s2)o1`, the pIC50 in data set [1] is 6.27; in [2] it was less than 5.00.

As to `CC(C)(C)c1cnc(CSc2cnc(NC3CCCCC3)s2)o1`, the negative logarithm of the IC50 (pIC50) in data set [1] was 8.05; in data set [2], less than 5.00.

Consider `CC(C)(C)c1cnc(CSc2cnc(N[C@H]3CC[C@@H](N)CC3)s2)o1`, for which the pIC50 in data set [1] was 6.30; in data set [2] it was less than 5.00.

Turning to `CC(C)(C)c1cnc(CSc2cnc(N[C@H]3CC[C@H](O)CC3)s2)o1`, the figures for the pIC50 in data set [1] and in data set [2] were 8.15 and 5.46, respectively.

For the compound `CC(C)(C)c1cnc(CSc2cnc(NCC3CCNCC3)s2)o1`, the pIC50 is 6.64 in [1] and less than 5.00 in data set [2].

Consider `CC(C)(C)c1cnc(CSc2cnc(NC3CCCC(N)C3)s2)o1` (stereo not given), for which the pIC50 in data set [1] is 6.80; in [2], less than 5.00.

For `CC(C)(C)c1cnc(CSc2cnc(N[C@H]3CC[C@H](N)CC3)s2)o1`, the AUC in data set [3] worked out at 1430 ng·h/mL; in data set [9] it was 10700 ng·h/mL; in data set [16], 6390 ng·h/mL; in data set [26], 1160 ng·h/mL. Moreover, the pIC50 is 7.70 in [1]; 6.12 in data set [4]; 7.01 on CDK9/cyclin T1; 6.45 in data set [2]; 6.98 in [24]; less than 5.70 in data set [25]. Besides, the remaining at 1 h, 1 µM was found to be 53% in data set [5] and 77% in data set [11]. Further, the remaining at 0.5 h, 1 µM was 64% in data set [6] and 76% in data set [17]. For the same compound, the half-life in data set [7] is 1.2 h; in [8], 1.5 h; in data set [22], 1.2 h; in [27] it was 1.9 h. Besides, the Cmax in [10] was found to be 4600 ng/mL; in data set [18], 411 ng/mL; in [20] it was 2390 ng/mL; in [23], 1660 ng/mL. For the same compound, the efflux ratio at 3 h, 2 µM in data set [12] was found to be 9.4. For the same compound, in [13], the clearance came out at 72 mL/min/kg. The Vd in [14] amounted to 6 L/kg. Also, the bioavailability is 92% in data set [15], 100% in data set [19] and 62% in data set [21].

As for `CC(C)(C)c1cnc(CSc2cnc(N)s2)o1`, the pIC50 is 6.16 in data set [1] and less than 5.00 in [2].

Consider `CC(C)(C)c1cnc(CSc2cnc(NCC3CCCCC3)s2)o1`, for which the pIC50 in data set [1] was 6.77; in data set [2], less than 5.00.

Regarding `CC(C)(C)c1cnc(CSc2cnc(NC3CCCC(O)C3)s2)o1` (stereo not given), the pIC50 was 7.55 in [1] and less than 5.00 in data set [2].

For `CC(C)(C)c1cnc(CSc2cnc(NC(=O)C3CCNCC3)s2)o1` [BMS-387032], the AUC in data set [3] came to 434 ng·h/mL; in data set [26] it was 1510 ng·h/mL. For the same compound, the values for the half-life in data set [8] and in data set [27] were 0.5 h and 0.6 h, respectively. The clearance in data set [13] was determined as 55 mL/min/kg. Besides, the Vd in data set [14] is 3 L/kg. For the same compound, the Cmax in data set [18] turned out to be 275 ng/mL; in [23], 2230 ng/mL. The bioavailability in data set [21] is 14%.

For orientation: pIC50 means the IC50 on a negative log10 scale, so that one unit is a factor of ten. The term AUC denotes concentration integrated over time. Read a low AUC as low exposure. In general, half-life refers to the time needed for the level to fall by half in the phase considered. Higher therefore signals slow loss. Broadly, the Cmax is the peak of the concentration-time curve. A word on the efflux ratio: it is a quotient of directional permeabilities that is used to spot active efflux. The term clearance denotes the volume of plasma or blood freed of the substance per unit of time. Low readings indicate a low capacity for elimination, high ones a high capacity for elimination. The term bioavailability denotes dose-corrected exposure relative to a reference, in per cent.

The values are drawn from ChEMBL document CHEMBL1143434, “A diaminocyclohexyl analog of SNS-032 with improved permeability and bioavailability properties” (Bioorg Med Chem Lett, 2008).
